Test results taken from PMC8453865 (Clinical Pharmacology in Drug Development, 2021).
Values joined by “and” are separate entries in the source; they are usually repeats but may differ in a detail not shown here. Equal entries are not always repeated.

Assays:
[1] = test system: CYP3A4/CYP1A2; details: 14 patients, repeat-dose dabrafenib (HPMC capsules); cited from earlier work
[2] = test system: CYP2C9; details: 14 patients, repeat-dose dabrafenib (HPMC capsules); cited from earlier work
[3] = test system: OATP1B3; details: in vitro; cited from earlier work
[4] = test system: OATP1B1; details: in vitro; cited from earlier work
[5] = test system: BCRP; details: in vitro; cited from earlier work
[6] = test system: CYP3A4; details: in vitro, via activation of the pregnane X receptor and constitutive androstane receptor; cited from earlier work
[7] = cited from earlier work
[8] = test system: CYP2B6; details: in vitro, via activation of the pregnane X receptor and constitutive androstane receptor; cited from earlier work
[9] = human, plasma
[10] = test system: CYP3A4; experiment: Effect of dabrafenib
[11] = Safety and tolerability in patients; format: in vivo, human; details: 16 patients, midazolam 3 mg
How it was run: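 Open-label, fixed-sequence study in patients with BRAF V600 mutation–positive tumours. CYP3A and OATP1B1/1B3 probe substrates (3 mg and 10 mg) were given together on day 1, then with the test compound (150 mg twice daily, days 8–23) on days 8 and 22, after an overnight fast of at least 8 h. Monitoring covered physical examination, vital signs, 12-lead ECG, haematology and clinical chemistry, and AEs graded by NCI CTCAE v4.03.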

[12] = test system: OATP1B1/1B3; experiment: Effect of dabrafenib; format: in vivo, human
[13] = cited from earlier work; remark: listed apart in the source
[14] = in vivo; cited from earlier work
[15] = initial administration of dabrafenib vs midazolam alone
[16] = repeat dabrafenib dosing 150 mg twice daily (steady state) vs rosuvastatin alone
[17] = clinical study, coadministration with gemfibrozil

CC(=O)C[C@H](c1ccccc1)c1c(O)c2ccccc2oc1=O [R‐warfarin]
decrease in single‐dose AUC [1]: 33%

CC(=O)C[C@@H](c1ccccc1)c1c(O)c2ccccc2oc1=O [S‐warfarin]
decrease in single‐dose AUC [2]: 37%

CC(C)(C(=O)O)c1nc(-c2cccc(NS(=O)(=O)c3c(F)cccc3F)c2F)c(-c2ccnc(N)n2)s1 [carboxy‐dabrafenib]
inhibition of OATP1B3 [3]: inhibitors | inhibition of OATP1B1 [4]: inhibitors

CC(C)(C)c1nc(-c2cccc(NS(=O)(=O)c3c(F)cccc3F)c2F)c(-c2ccnc(N)n2)s1 [dabrafenib]
inhibition of BCRP [5]: inhibitors | induction of CYP3A4 [6]: induces | AUC HPMC/gelatin ([7]; dabrafenib HPMC capsules vs gelatin capsules): 1.8 fold | median terminal‐phase half‐life (t1/2) ([7]; single oral dose of dabrafenib): ≈ 8 hours | time of peak plasma concentrations after dosing ([7]; single oral dose of dabrafenib): approximately 2 hours | oral bioavailability ([7]; single oral dose relative to an intravenous microdose): 94.5% | induction of CYP2B6 [8]: induces | inhibition of OATP1B3 [3]: inhibitors | inhibition of OATP1B1 [4]: inhibitors

CC(C)c1nc(-c2cccc(NS(=O)(=O)c3c(F)cccc3F)c2F)c(-c2ccnc(N)n2)s1 [desmethyl‐dabrafenib]
inhibition of BCRP [5]: inhibitors | inhibition of OATP1B3 [3]: inhibitors | inhibition of OATP1B1 [4]: inhibitors

CC(C)(CO)c1nc(-c2cccc(NS(=O)(=O)c3c(F)cccc3F)c2F)c(-c2ccnc(N)n2)s1 [hydroxy‐dabrafenib]
terminal half‐life of metabolite ([7]; dabrafenib metabolites): 582 min | inhibition of OATP1B3 [3]: inhibitors | inhibition of OATP1B1 [4]: inhibitors

Cc1ncc2n1-c1ccc(Cl)cc1C(c1ccccc1F)=NC2 [midazolam]
Tmax [9]: 15 min | change in midazolam AUC0‐∞ [10, 15]: no change | decrease in midazolam Cmax [10, 15]: 1% | effect of dabrafenib on midazolam tmax ([10]; initial and repeat dabrafenib dosing vs midazolam alone): No effect | decrease in midazolam Cmax ([10]; repeat dabrafenib dosing 150 mg twice daily (steady state) vs midazolam alone): 47% | grade 4 presyncope attributed to midazolam dosing [11]: 1 patient

CC(C)c1nc(N(C)S(C)(=O)=O)nc(-c2ccc(F)cc2)c1/C=C/[C@@H](O)C[C@@H](O)CC(=O)O [rosuvastatin]
increase in rosuvastatin Cmax ([12]; dabrafenib at initiation of dosing vs rosuvastatin alone): 1.9 fold | increase in rosuvastatin AUC0‐∞ [12, 16]: 7% | increase in rosuvastatin Cmax [12, 16]: 2.56 fold and 2.6 fold | rosuvastatin AUC change with gemfibrozil [13, 17]: 1.9 fold | rosuvastatin Cmax change with gemfibrozil [13, 17]: 2.21 fold | alteration in the PK parameters of rosuvastatin ([13]; healthy volunteer study, after 6 days of rifampin (inducer) dosing): no significant alteration | rosuvastatin AUC increase with tipranavir/ritonavir ([13]; tipranavir/ritonavir 500 mg/200 mg twice daily for 11 days): 26% | excreted unchanged in the feces [14]: 90%
